# Laboratory results as given in ChEMBL document CHEMBL4350955, “Novel Chemical Series of 5-Lipoxygenase-Activating Protein Inhibitors for Treatment of Coronary Artery Disease” (J Med Chem, 2019).
# Active and inactive are the calls of the source. The calls are words filed in the database; no cut-off is given here.
# Tests used:
# [1] = Chemical stability of the compound; format: physicochemical
# [2] = Distribution coefficient between octanol and sodium phosphate buffer, logD of the compound in pH 7.4 buffer by LC-MS/MS-based shake flask method
# [3] = biological target: Polyunsaturated fatty acid lipoxygenase ALOX12 (Homo sapiens, UniProt P18054); assay: Inhibition of 12-lipoxygenase (unknown origin)
# [4] = Selectivity ratio of inhibition of COX-2 in human whole blood to Inhibition of 5-lipoxygenase (unknown origin)
# [5] = biological target: Prostaglandin G/H synthase 1 (Homo sapiens, UniProt P23219); assay: Inhibition of COX-1 in human whole blood assessed as reduction in calcium ionophore-stimulated thromboxane B2 production preincubated for 30 mins followed by calcium ionophore stimulation and measured after 20 mins by EIA; format: tissue-based
# [6] = biological target: Kv channel-interacting protein 2/Potassium voltage-gated channel subfamily D member 3 (Homo sapiens, UniProt Q9UK17+Q9NS61); assay: Inhibition of human Kv4.3/KChIP2 by Ion-work electrophysiology assay; format: protein-complex assay
# [7] = Half-life in po or iv dosed Sprague-Dawley rat; format: ADME, organism-based; conditions: in vivo
# [8] = biological target: T1, Arachidonate 5-lipoxygenase-activating protein (Homo sapiens, UniProt P20292); assay: (§1) Inhibition of FLAP in human whole blood assessed as reduction in calcium ionophore-stimulated LTB4 production preincubated for 30 mins followed by calcium ionophore stimulation and measured after 20 mins by EIA; format: tissue-based
# T1 sequence (P20292 whole entry): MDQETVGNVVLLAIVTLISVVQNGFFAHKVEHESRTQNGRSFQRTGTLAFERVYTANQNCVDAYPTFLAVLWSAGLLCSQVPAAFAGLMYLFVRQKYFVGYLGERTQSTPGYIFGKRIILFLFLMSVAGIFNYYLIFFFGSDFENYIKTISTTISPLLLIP
# [9] = biological target: T2, Arachidonate 5-lipoxygenase-activating protein (Homo sapiens) (UniProt P20292); assay: as §1; format: tissue-based
# T2 sequence (whole entry): T1 sequence (P20292 whole entry)
# [10] = Volume of distribution at steady state in po or iv dosed Sprague-Dawley rat; format: ADME, organism-based; conditions: in vivo, read-out: Vdss
# [11] = biological target: Potassium voltage-gated channel subfamily E member 1 (Homo sapiens, UniProt P15382); assay: Inhibition of human IKs by IonWork electrophysiology method
# [12] = Inhibition of phospholipidosis in rat H42EC3 cells assessed as reduction in NBD-PE accumulation by SYTOX orange staining-based high content imaging analysis; format: cell-based
# physchem = conditions: phosphate buffer, pH 7.4
# [13] = Clearance in po or iv dosed Sprague-Dawley rat; format: ADME, organism-based; conditions: in vivo
# [14] = Ratio of drug level in blood to plasma in human at 10 uM incubated for 30 mins by LC-MS/MS analysis; format: ADME, cell-free
# [15] = Inhibition of FLAP in Beagle dog whole blood assessed as reduction in calcium ionophore-stimulated LTB4 production preincubated for 30 mins followed by calcium ionophore stimulation and measured after 20 mins by EIA; format: tissue-based; conditions: Canis lupus familiaris
# [16] = biological target: Polyunsaturated fatty acid 5-lipoxygenase (Homo sapiens, UniProt P09917); assay: Inhibition of 5-lipoxygenase (unknown origin)
# [17] = Bioavailability in po dosed Sprague-Dawley rat; format: ADME, organism-based; conditions: in vivo
# Bile salt export pump = Bile salt export pump (Homo sapiens, UniProt O95342); assay: Inhibition of recombinant human BSEP expressed in baculovirus infected Sf21 insect cell vesicles assessed as reduction in NBD-taurocholate uptake by fluorescence assay; format: ADME
# [18] = Clearance in Beagle dog at 0.004 to 0.1 umol/kg, iv or 0.1 to 1 umol/kg, po via gavage measured up to 79 hrs; format: ADME, organism-based, Canis lupus familiaris; conditions: in vivo
# [19] = biological target: Polyunsaturated fatty acid lipoxygenase ALOX15 (Homo sapiens, UniProt P16050); assay: Inhibition of 15-lipoxygenase (unknown origin)
# L5178Y = assay: Genotoxicity in mouse L5178Y cells by micronucleus Assay; format: toxicity, cell-based
# Canis familiaris = species: Canis familiaris; assay: Ex vivo inhibition of FLAP in Beagle dog assessed as reduction in ionophore-stimulated LTB4 production by EIA; format: functional, organism-based; conditions: Canis lupus familiaris
# [20] = biological target: Sodium channel protein type 5 subunit alpha (Homo sapiens, UniProt Q14524); assay: Inhibition of human NaV1.5 by Ion-work electrophysiology assay
# [21] = biological target: ATP-binding cassette sub-family C member 2 (Rattus norvegicus, UniProt Q63120); assay: Inhibition of Sprague-Dawley rat Mrp2 expressed in baculovirus infected Sf21 insect cell vesicles assessed as reduction in CDF uptake by fluorescence assay
# [22] = Metabolic stability in human hepatocytes assessed as parent compound remaining; format: ADME, cell-based, Hepatocyte
# [23] = biological target: Potassium/sodium hyperpolarization-activated cyclic nucleotide-gated channel 4 (Homo sapiens, UniProt Q9Y3Q4); assay: Inhibition of human HCN4 by Ion-work electrophysiology assay
# [24] = Oral bioavailability in Beagle dog at 0.1 to 1 umol/kg administered twice daily via gavage for 3 days and measured up to 79 hrs; format: ADME, organism-based, Canis lupus familiaris; conditions: in vivo
# [25] = Apparent permeability across apical to basolateral side in human Caco2 cells; conditions: Caco-2
# CYP450 = CYP450 (Homo sapiens, UniProt P04798+P05177+P05181+P08684+P10632+P10635+P11509+P11712+P13584+P20813+P20815+P20853+P24462+P24903+P33260+P33261+P51589+P78329+P98187+Q02928+Q08477+Q16678+Q16696+Q5TCH4+Q6VVX0+Q7Z449+Q8TAV3+Q96SQ9+Q9HB55); assay: Inhibition of CYP450 assessed as maximum reduction in metabolite formation using coumarin based substrate by fluorescence assay; format: ADME, protein assay; conditions: probe coumarin based substrate
# [26] = Volume of distribution in Beagle dog at 0.004 to 0.1 umol/kg, iv or 0.1 to 1 umol/kg, po via gavage measured up to 79 hrs; format: ADME, organism-based, Canis lupus familiaris; conditions: in vivo
# [27] = biological target: Voltage-gated inwardly rectifying potassium channel KCNH2 (Homo sapiens, UniProt Q12809); assay: Inhibition of human ERG by high-throughput electrophysiology assay
# [28] = biological target: Prostaglandin G/H synthase 2 (Homo sapiens, UniProt P35354); assay: Inhibition of COX-2 in human whole blood assessed as reduction in LPS-stimulated prostaglandin E2 production preincubated for 15 mins followed by LPS stimulation and measured after overnight incubation by EIA; format: tissue-based
# [29] = biological target: T1, Arachidonate 5-lipoxygenase-activating protein; assay: Inhibition of [3H]MK0591 binding to human FLAP expressed in […] cell membranes measured after 60 to 80 mins by scintillation counting method
# [30] = Protein binding in Sprague-Dawley rat plasma assessed as unbound fraction by LC-MS based equilibrium dialysis analysis; format: ADME, cell-free
# [31] = biological target: Aryl hydrocarbon receptor (Homo sapiens, UniProt P35869); assay: Agonist activity at AhR in human HepG2 cells assessed as induction of CYP1A1 activity at 0.001 to 30 uM measured after 24 hrs by immunocytochemistry analysis; format: ADME, cell-based; conditions: hepg2, 24 h
# [32] = Genotoxicity in Salmonella typhimurium by Ames test; format: toxicity; conditions: salmonella enterica subsp. enterica serovar typhimurium
# Method in brief: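 Two-strain Salmonella Ames test, with and without metabolic activation by rat liver S9 fraction; applied to amino pyrazole building blocks present in the series.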
# [33] = Drug absorption in Beagle dog at 0.004 to 0.1 umol/kg, iv or 0.1 to 1 umol/kg, po via gavage measured up to 79 hrs; format: ADME, organism-based, Canis lupus familiaris; conditions: in vivo
# [34] = biological target: Voltage-dependent T-type calcium channel subunit alpha-1H (Homo sapiens) (UniProt O95180); assay: Inhibition of human Cav3.2 by Ion-work electrophysiology assay
# [35] = biological target: Potassium voltage-gated channel subfamily A member 5 (Homo sapiens, UniProt P22460); assay: Inhibition of human Kv1.5 by Ion-work electrophysiology assay
# HepG2 = assay: Induction of mitochondrial impairment in human HepG2 cells incubated for 24 hrs by CellTiter-Glo Luminescent Cell Viability Assay; format: cell-based; conditions: hepg2, 24 h
# [36] = Half-life in Beagle dog at 0.004 to 0.1 umol/kg, iv or 0.1 to 1 umol/kg, po via gavage measured up to 79 hrs; format: ADME, organism-based, Canis lupus familiaris; conditions: in vivo
# [37] = Selectivity ratio of inhibition of COX-1 in human whole blood to Inhibition of 5-lipoxygenase (unknown origin)
# [38] = Protein binding in human plasma assessed as unbound fraction by LC-MS based equilibrium dialysis analysis; format: ADME, cell-free
# [39] = Intrinsic clearance in cryopreserved human hepatocytes assessed as per million cells at 1 uM measured up to 60 mins by LC-MS/MS analysis; format: ADME, cell-based, Hepatocyte; conditions: read-out: CLH
# [40] = Cytotoxicity against human THLE cells incubated for 24 hrs by MTS assay; format: cell-based
# Sequence of Kv channel-interacting protein 2/Potassium voltage-gated channel subfamily D member 3 (Q9UK17 whole entry): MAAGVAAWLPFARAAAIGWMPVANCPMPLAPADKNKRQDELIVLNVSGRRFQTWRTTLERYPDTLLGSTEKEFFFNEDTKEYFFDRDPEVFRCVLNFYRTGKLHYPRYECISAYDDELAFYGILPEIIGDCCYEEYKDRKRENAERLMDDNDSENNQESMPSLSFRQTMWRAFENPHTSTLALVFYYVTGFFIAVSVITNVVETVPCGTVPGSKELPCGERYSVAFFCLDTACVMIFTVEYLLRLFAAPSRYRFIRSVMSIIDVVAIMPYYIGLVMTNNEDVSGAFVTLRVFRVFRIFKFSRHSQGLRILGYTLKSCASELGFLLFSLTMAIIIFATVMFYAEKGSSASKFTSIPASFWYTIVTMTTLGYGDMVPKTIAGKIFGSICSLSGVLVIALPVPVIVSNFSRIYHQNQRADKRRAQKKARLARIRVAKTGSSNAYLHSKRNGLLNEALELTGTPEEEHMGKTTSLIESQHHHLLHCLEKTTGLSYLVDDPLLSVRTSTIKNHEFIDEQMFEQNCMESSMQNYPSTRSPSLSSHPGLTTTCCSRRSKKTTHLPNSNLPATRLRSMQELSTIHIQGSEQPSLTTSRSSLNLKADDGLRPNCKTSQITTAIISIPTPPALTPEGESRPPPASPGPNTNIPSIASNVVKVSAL
# Sequence of Kv channel-interacting protein 2/Potassium voltage-gated channel subfamily D member 3 (Q9NS61 whole entry): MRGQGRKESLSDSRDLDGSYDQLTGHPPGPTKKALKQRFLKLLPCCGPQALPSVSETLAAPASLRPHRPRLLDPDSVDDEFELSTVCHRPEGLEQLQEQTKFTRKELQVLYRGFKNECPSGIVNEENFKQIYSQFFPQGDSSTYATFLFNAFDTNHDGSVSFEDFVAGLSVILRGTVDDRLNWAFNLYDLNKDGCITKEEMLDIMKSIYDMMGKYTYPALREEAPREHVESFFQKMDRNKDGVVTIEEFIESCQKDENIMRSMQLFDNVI
# Sequence of Prostaglandin G/H synthase 1 (P23219 whole entry): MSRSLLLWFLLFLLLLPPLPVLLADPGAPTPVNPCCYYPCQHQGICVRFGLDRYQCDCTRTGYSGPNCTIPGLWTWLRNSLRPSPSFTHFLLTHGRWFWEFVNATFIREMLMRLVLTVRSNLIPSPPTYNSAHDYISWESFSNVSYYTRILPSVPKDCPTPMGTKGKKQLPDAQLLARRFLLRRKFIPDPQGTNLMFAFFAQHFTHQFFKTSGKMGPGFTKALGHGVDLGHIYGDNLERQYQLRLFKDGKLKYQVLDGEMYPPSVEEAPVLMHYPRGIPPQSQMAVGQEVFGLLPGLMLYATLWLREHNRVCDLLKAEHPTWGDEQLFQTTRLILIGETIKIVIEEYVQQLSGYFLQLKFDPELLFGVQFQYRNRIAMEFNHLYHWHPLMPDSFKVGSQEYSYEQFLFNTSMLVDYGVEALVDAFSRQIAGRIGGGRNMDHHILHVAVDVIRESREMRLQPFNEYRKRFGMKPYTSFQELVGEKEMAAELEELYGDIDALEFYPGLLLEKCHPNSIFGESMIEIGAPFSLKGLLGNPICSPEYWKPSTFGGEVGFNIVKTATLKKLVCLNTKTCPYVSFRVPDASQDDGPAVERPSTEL
# Sequence of Voltage-gated inwardly rectifying potassium channel KCNH2 (Q12809 whole entry): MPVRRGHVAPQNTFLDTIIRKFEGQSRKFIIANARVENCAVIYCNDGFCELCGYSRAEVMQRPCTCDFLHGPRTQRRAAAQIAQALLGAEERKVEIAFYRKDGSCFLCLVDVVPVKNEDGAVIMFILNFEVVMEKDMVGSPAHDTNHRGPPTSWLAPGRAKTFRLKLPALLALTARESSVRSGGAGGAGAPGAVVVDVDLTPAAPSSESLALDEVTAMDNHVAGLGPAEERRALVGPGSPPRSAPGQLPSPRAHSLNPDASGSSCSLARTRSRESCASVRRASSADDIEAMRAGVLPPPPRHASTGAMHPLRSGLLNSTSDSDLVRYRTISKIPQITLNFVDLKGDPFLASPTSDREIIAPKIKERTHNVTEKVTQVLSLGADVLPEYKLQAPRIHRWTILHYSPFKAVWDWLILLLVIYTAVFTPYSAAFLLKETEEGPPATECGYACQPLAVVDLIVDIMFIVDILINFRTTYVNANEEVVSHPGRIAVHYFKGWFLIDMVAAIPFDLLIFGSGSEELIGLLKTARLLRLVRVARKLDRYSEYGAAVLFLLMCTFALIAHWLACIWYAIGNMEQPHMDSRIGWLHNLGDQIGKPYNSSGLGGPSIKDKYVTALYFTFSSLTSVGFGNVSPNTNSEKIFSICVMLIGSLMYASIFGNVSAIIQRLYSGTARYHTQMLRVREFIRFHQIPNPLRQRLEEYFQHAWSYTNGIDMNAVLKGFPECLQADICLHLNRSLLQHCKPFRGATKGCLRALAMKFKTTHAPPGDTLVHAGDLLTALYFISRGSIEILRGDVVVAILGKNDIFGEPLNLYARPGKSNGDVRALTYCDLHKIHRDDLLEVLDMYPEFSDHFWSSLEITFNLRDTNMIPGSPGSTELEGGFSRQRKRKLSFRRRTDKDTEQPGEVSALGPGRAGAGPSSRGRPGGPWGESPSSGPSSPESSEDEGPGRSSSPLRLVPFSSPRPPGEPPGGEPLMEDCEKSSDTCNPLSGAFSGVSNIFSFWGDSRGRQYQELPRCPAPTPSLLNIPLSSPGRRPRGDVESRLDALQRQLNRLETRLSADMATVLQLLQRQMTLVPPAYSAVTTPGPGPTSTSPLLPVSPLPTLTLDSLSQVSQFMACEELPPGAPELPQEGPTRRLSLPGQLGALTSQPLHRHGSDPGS
# Sequence of Sodium channel protein type 5 subunit alpha (Q14524 whole entry): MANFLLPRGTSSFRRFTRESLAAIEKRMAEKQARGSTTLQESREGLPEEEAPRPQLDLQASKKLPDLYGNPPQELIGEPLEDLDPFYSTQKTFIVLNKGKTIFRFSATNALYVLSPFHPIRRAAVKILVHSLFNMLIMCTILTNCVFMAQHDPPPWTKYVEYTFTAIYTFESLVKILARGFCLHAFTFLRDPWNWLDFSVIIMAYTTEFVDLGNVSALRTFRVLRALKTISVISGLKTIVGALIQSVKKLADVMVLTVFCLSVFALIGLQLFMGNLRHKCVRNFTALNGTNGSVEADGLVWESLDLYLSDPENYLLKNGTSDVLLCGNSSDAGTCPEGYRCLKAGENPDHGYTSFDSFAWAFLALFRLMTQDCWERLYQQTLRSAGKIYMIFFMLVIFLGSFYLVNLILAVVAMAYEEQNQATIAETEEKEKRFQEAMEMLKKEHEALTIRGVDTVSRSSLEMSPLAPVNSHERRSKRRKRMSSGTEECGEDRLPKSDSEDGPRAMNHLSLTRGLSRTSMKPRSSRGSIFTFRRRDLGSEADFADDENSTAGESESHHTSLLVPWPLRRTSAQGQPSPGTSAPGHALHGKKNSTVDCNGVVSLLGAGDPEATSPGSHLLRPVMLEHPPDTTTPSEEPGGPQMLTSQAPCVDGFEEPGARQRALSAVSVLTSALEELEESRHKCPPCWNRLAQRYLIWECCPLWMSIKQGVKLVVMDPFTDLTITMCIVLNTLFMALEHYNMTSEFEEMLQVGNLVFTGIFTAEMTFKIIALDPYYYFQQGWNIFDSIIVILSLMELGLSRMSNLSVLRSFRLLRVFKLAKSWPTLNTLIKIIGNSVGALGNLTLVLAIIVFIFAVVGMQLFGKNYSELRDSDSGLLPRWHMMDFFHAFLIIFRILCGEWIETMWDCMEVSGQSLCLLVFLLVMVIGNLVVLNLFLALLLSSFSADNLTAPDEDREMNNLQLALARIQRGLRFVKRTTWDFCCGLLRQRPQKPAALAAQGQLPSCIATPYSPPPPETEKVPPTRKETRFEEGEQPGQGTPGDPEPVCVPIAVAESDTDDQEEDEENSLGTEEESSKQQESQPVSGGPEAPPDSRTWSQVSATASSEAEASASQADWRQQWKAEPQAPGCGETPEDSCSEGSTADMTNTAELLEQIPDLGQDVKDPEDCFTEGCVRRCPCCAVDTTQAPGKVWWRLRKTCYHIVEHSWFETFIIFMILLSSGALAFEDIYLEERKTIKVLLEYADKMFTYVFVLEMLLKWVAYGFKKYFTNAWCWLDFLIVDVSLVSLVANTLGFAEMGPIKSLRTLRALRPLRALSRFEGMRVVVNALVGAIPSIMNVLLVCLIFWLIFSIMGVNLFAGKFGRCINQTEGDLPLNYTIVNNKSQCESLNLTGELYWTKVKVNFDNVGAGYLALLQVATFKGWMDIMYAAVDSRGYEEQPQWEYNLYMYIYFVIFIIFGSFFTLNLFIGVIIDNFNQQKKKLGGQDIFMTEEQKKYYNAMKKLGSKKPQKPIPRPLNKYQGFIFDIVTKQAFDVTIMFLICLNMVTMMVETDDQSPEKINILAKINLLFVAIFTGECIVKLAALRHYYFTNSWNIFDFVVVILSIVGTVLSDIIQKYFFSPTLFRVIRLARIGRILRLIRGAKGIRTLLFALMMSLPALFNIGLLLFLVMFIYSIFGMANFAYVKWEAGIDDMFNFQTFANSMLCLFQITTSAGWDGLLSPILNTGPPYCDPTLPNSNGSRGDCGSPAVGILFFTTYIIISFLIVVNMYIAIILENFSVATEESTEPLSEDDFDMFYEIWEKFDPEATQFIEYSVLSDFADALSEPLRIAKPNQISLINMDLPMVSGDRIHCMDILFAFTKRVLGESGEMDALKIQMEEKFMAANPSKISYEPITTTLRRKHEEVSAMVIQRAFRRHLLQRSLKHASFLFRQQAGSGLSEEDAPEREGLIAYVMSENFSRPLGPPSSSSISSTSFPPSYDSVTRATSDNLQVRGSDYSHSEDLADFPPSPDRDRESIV
smiles,measurement,setting,value
Cn1cc(NC(=O)[C@@H]2CCCC[C@H]2C(=O)c2ccc(-c3ccn[nH]3)cc2)c(OC(F)F)n1,Stability,[1],Unstable
same,logD,[2],3
Cc1cc(-c2ccc(C(=O)[C@@H]3CCCC[C@H]3C(=O)Nc3cn(C)nc3C)cc2)n[nH]1,inhibition (INH),[3],Not Active
same,Selectivity ratio,[4],>= 100
same,inhibition (INH),[5],Not Active
same,inhibition (INH),[6],Not Active
same,half-life,[7],270 min
same,IC50,[8],63.1 nM
same,fpIC50,[9],8.1
same,Vd,[10],0.83 L/kg
same,inhibition (INH),[11],Not Active
same,EC50,[12],32 µM
same,solubility at 24 h,physchem,225 µM
same,clearance,[13],6 mL/min/kg
same,"blood plasma ratio at 0.5 h, 10 µM",[14],0.74
same,IC50,[15],28 nM
same,inhibition (INH),[16],Not Active
same,bioavailability,[17],47%
same,IC50,Bile salt export pump,120 µM
same,clearance,[18],3.33 mL/min/kg
same,inhibition (INH),[19],Not Active
same,Activity,L5178Y,Non-Toxic
same,IC50,Canis familiaris,34 nM
same,inhibition,Canis familiaris,Dose-dependent effect
same,inhibition (INH),[20],Not Active
same,inhibition (INH),[21],Not Active
same,Stability,[22],72%
same,inhibition (INH),[23],Not Active
same,bioavailability,[24],51%
same,Papp A→B,[25],20 ×10⁻⁶ cm/s
same,IC50,CYP450,> 25.1 µM
same,Vd,[26],0.98 L/kg
same,logD,[2],3
same,IC50,[27],> 100 µM
same,inhibition (INH),[28],Not Active
same,IC50,[29],63.1 nM
same,fraction unbound,[30],0.043
same,Activity,[31],Not Active
same,Activity,[32],Non-Toxic
same,ka,[33],5.3 h⁻¹
same,inhibition,[34],inactive
same,inhibition (INH),[35],Not Active
same,Activity,HepG2,Non-Toxic
same,half-life,[36],204 min
same,Selectivity ratio,[37],>= 100
same,fraction unbound,[38],0.11
same,hepatocyte CLint at 1 µM,[39],4 µL/min/1e6 cells
same,Activity,[40],Non-Toxic
